Here are results for 18 molecules from ChEMBL document CHEMBL1800046, “Design, synthesis, and X-ray crystallographic studies of α-aryl substituted fosmidomycin analogues as inhibitors of Mycobacterium tuberculosis 1-deoxy-D-xylulose 5-phosphate reductoisomerase” (J Med Chem, 2011).

For assay [1], the system named is Mycobacterium tuberculosis. Put plainly: Antibacterial activity against Mycobacterium tuberculosis H37Rv ATCC 27294 after 14 days by microplate alamar blue assay. The assay is classed as functional. The following applies: H37Rv ATCC 27294, 336 h. Put shortly: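 Resazurin (Alamar blue) dye readout in 96-well format. Serially diluted compound added to a log-phase culture of M. tuberculosis H37Rv (ATCC 27294). MIC recorded in µg/ml.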
Background: The colour change of resazurin is a common sign of viable cells or microbes.

The subject of assay [2] is Mycobacterium tuberculosis. Put plainly: Inhibition of Mycobacterium tuberculosis DXR-catalyzed NADPH-dependent rearrangement and reduction of DXP to form MEP at 100 uM measured every 5 secs for 500 secs by spectrophotometric analysis. Summed up:
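Screened with inhibitor at 100 µM. Started by adding DXP, at 22 °C. A340 for NADPH read every 5 s over 500 s. Initial velocity from the linear slope, compared with the uninhibited reaction.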

A short description of assay [3]: Inhibition of Mycobacterium tuberculosis DXR-catalyzed NADPH-dependent rearrangement and reduction of DXP to form MEP measured every 5 secs for 500 secs by spectrophotometric analysis.

In general, MIC refers to the least concentration at which growth counts as inhibited. High values mean a less susceptible organism, low ones a more susceptible organism. Usually inhibition stands for how much of the control response was suppressed. Low values mean a weak effect, high ones a strong effect. For `CC(=O)N(O)CCC1c2ccccc2COP1(=O)O` (racemic), the MIC in assay [1] was above 32 µg/mL. Moreover, the inhibition in assay [2] came out at 12%.
Usually IC50 stands for the concentration that gives 50% inhibition. A higher IC50 goes with lower potency. Regarding `CC(=O)N(O)CCC(c1ccccc1)P(=O)(O)O` (racemic), half-maximal inhibition in assay [3] (IC50) was put at 7.4 µM. This molecule also came in with an MIC in assay [1] above 32 µg/mL. This molecule had an inhibition in assay [2] of 92%.
As for `CC(=O)N(O)CCC(c1ccccc1C#N)P(=O)(O)O` (racemic), in assay [1], the MIC is above 32 µg/mL. For the same molecule, in assay [2], the inhibition came out at 30%.
The molecule `CC(=O)N(O)CCC(c1ccccc1-c1cccs1)P(=O)(O)O` (racemic) gave an MIC in assay [1] above 32 µg/mL. The same molecule registered an inhibition in assay [2] of 30%.
Consider `CCOP(=O)(O)C(CCN(O)C(C)=O)c1ccc(Cl)c(Cl)c1` (racemic), for which the IC50 in assay [3] turned out to be 22 µM.
With `CCOP(=O)(O)C(CCNC(C)=O)c1ccccc1-c1cccnc1` (racemic), the minimum inhibitory concentration (MIC) in assay [1] was above 32 µg/mL. Moreover, the inhibition in assay [2] stood at 20%.
As for `O=CN(O)CCC(c1ccccc1Br)P(=O)(O)O` (racemic), the concentration for half-maximal inhibition (IC50) in assay [3] amounted to 5.6 µM. Further, in assay [1], the minimum inhibitory concentration (MIC) is above 32 µg/mL. This molecule gave an inhibition in assay [2] of 93%.
`CC(=O)N(O)CCC(c1ccccc1-c1cccnc1)P(=O)(O)O` (racemic): the MIC in assay [1] is above 32 µg/mL. Also, in assay [2], the inhibition was 20%.
In turn, `O=CN(O)CCCP(=O)(O)O` [FOSMIDOMYCIN] registered an IC50 in assay [3] of 0.08 µM.
Molecule `CC(=O)N(O)CCC(c1ccccc1CCO)P(=O)(O)O` (racemic) registered an IC50 in assay [3] of 150 µM. This molecule came in with an MIC in assay [1] above 32 µg/mL. The molecule also yielded an inhibition in assay [2] of 35%.
As for `CCOP(=O)(OCC)C(CCN(O)C=O)c1ccc(Cl)c(Cl)c1` (racemic), the IC50 in assay [3] was above 100 µM.
On the same count and under the same terms, with `CC(=O)N(O)CCCP(=O)(O)O` [FR-900098] the figure was 0.16 µM.
Regarding `CC(=O)N(O)CCC(c1ccccc1CO)P(=O)(O)O` (racemic), half-maximal inhibition in assay [3] (IC50) was put at 465 µM. The same molecule had an MIC in assay [1] above 32 µg/mL. Besides, the inhibition in assay [2] was found to be 36%.
With `COCc1ccccc1C(CCN(O)C(C)=O)P(=O)(O)O` (racemic), the MIC in assay [1] is above 32 µg/mL. The molecule further displayed an inhibition in assay [2] of 30%.
Molecule `CCOP(=O)(OCC)C(CCN(O)C(C)=O)c1ccc(Cl)c(Cl)c1` (racemic) returned an IC50 in assay [3] above 100 µM.
Consider `CC(=O)N(O)CCC(c1ccccc1Br)P(=O)(O)O` (racemic), for which the IC50 in assay [3] stood at 210 µM. The molecule also yielded an MIC in assay [1] above 32 µg/mL. The molecule further showed an inhibition in assay [2] of 38%.
In the case of `CCOP(=O)(O)C(CCN(O)C=O)c1ccc(Cl)c(Cl)c1` (racemic), the IC50 in assay [3] was determined as 38 µM.
For the molecule `CC(=O)N(O)CCC(c1ccccc1C)P(=O)(O)O` (racemic), inhibition in assay [3] was half-maximal at 205 µM (IC50). The same molecule showed an MIC in assay [1] above 32 µg/mL. Moreover, the inhibition in assay [2] amounted to 55%.
